# Experimental data collected from several papers.
# Lines come from different studies, so protocols differ.
# PIK3CA I800L: Phosphatidylinositol 4,5-bisphosphate 3-kinase catalytic subunit alpha isoform (PIK3CA, Homo sapiens, UniProt P42336, I800L)
# PIK3CA M1043I: Phosphatidylinositol 4,5-bisphosphate 3-kinase catalytic subunit alpha isoform (PIK3CA, Homo sapiens, UniProt P42336, M1043I)
# PIK3CA: Phosphatidylinositol 4,5-bisphosphate 3-kinase catalytic subunit alpha isoform (PIK3CA, Homo sapiens, UniProt P42336)
# PIK3CA E542K: Phosphatidylinositol 4,5-bisphosphate 3-kinase catalytic subunit alpha isoform (PIK3CA, Homo sapiens, UniProt P42336, E542K)
# PIK3CA E545A: Phosphatidylinositol 4,5-bisphosphate 3-kinase catalytic subunit alpha isoform (PIK3CA, Homo sapiens, UniProt P42336, E545A)
SMILES,target,test,setting,endpoint,value
c1cnn2ncc(-c3ccnc(N4CCC45COC5)n3)c2c1,PIK3CA I800L,binding,1 µM,remaining binding,68%
Nc1ncnc2occ(-c3ccc(NC(=O)Nc4cc(C(F)(F)F)ccc4F)cc3)c12,PIK3CA M1043I,"cell-free assay, inhibitor",20 µM,remaining signal,100%
c1ccc(CNc2nc(N3CCOc4ccccc43)nc3c2CCCC3)cc1,PIK3CA,"target engagement in cells, inhibitor, chemoproteomics",20 mM,inhibition,28.5%
F[C@@H]1CCN(c2nccc(-c3cnn4ncccc34)n2)C1,"Phosphatidylinositol 4,5-bisphosphate 3-kinase catalytic subunit alpha isoform (PIK3CA, Homo sapiens, UniProt P42336, H1047Y)",binding,1 µM,remaining binding,81%
COc1cccc2c(NCc3ccccc3)nc(-n3c(N)nc4ccccc43)nc12,PIK3CA,"target engagement in cells, inhibitor, chemoproteomics",20 mM,inhibition,5.6%
NS(=O)(=O)c1cc(NC(=O)C2(c3ccccc3Cl)CC2)ccc1Oc1cccc(Cl)c1,PIK3CA I800L,"cell-free assay, competition with immobilised ligand",1 µM,remaining binding,100%
CC(C)=CC(=O)CCCC(=O)N1CCN(c2nc(-c3cnc(N)nc3C(F)F)nc(N3CCOCC3)n2)CC1,PIK3CA,"cell-free assay, TR-FRET",,kinact,2.6e-05 s⁻¹
Cc1ccc(C(=O)Nc2ccc(CN3CCN(C)CC3)c(C(F)(F)F)c2)cc1C#Cc1cnc2cccnn12,PIK3CA E542K,"enzyme activity, inhibitor",23.5 nM,remaining activity,96%
CN(C)c1nccc(-c2cnc3ncccn23)n1,"Phosphatidylinositol 4,5-bisphosphate 3-kinase catalytic subunit alpha isoform (PIK3CA, Homo sapiens, UniProt P42336, C420R)",binding,1 µM,remaining binding,58%
O=C(CSc1nc2nccnc2c(=O)n1CCc1ccccc1)Nc1ccccc1,PIK3CA,"enzyme activity, inhibitor",10 µM,inhibition,< 20%
Cc1nc(Cc2cccc(C(F)(F)F)c2)sc1-c1ccc(C(N)=O)nc1,PIK3CA E545A,"cell-free assay, competition with immobilised ligand",1 µM,remaining binding,100%
C=CC(=O)N1CCC(C(=O)N(C)CCCC(=O)N2CCN(c3nc(-c4cnc(N)nc4C(F)F)nc(N4CCOCC4)n3)CC2)CC1,PIK3CA,"cell-free assay, TR-FRET",,kinact/KI,33600 M⁻¹ s⁻¹
COc1cccc(CNC(=O)c2nc3scc(COCc4ccc(C(=O)O)cc4)c3c(=O)[nH]2)c1,PIK3CA I800L,"cell-free assay, competition with immobilised ligand",1 µM,remaining binding,77.2%
C=CC(=O)NCCCCC(=O)N1CCN(c2nc(-c3cnc(N)nc3C(F)F)nc(N3CCOCC3)n2)CC1,PIK3CA,"ligand displacement, TR-FRET",,kinact,9.6e-05 s⁻¹
CN(C)c1nccc(-c2cnn3ncccc23)n1,PIK3CA I800L,binding,1 µM,remaining binding,96%
C=CC(=O)N(C)CCCCC(=O)N1CCN(c2nc(-c3cnc(N)nc3C(F)F)nc(N3CCOCC3)n2)CC1,PIK3CA,"cell-free assay, TR-FRET",,kinact/KI,20300 M⁻¹ s⁻¹
O=c1nc(-c2ccccn2)sc2ccccc12,PIK3CA M1043I,"cell-free assay, competition with immobilised ligand",1 µM,remaining binding,100%
Cc1cnn2ncc(-c3ccnc(N(C)C)n3)c2c1,PIK3CA E545A,binding,1 µM,remaining binding,100%
Cc1ccc(C(=O)NCc2ccsc2)cc1C#Cc1cn(C(C)C)c2ncnc(N)c12,"Phosphatidylinositol 4,5-bisphosphate 3-kinase catalytic subunit alpha isoform, with p85 (PIK3CA, Homo sapiens, UniProt P42336, E542K)","enzyme activity, inhibitor",1 µM,activity vs control,100%
COc1cc(-c2cn(C3CCc4ccccc4N(CC(F)(F)F)C3=O)nn2)ccc1-n1ccc(C)n1 (stereo not shown),PIK3CA E542K,"cell-free assay, competition with immobilised ligand",1 µM,remaining binding,82%
CC(=O)Oc1ccc(-c2coc3c4c(c(CC=C(C)C)c(OC(C)=O)c3c2=O)OC(C)(C)C=C4)cc1OC(C)=O,"Phosphatidylinositol 4,5-bisphosphate 3-kinase catalytic subunit alpha isoform (PIK3CA, Homo sapiens, UniProt P42336, E545K)","enzyme activity, inhibitor, ADP detection",10 µM,remaining activity,37.6%
N[C@@H]1CCN(c2nccc(-c3cnn4ncccc34)n2)C1,"Phosphatidylinositol 4,5-bisphosphate 3-kinase catalytic subunit alpha isoform (PIK3CA, Homo sapiens, UniProt P42336, H1047L)",binding,1 µM,remaining binding,100%
O=C(Nc1cccnn1)N1CC(C/C=C/c2cncc(Oc3ccc(C(F)(F)F)cn3)n2)C1,PIK3CA I800L,"cell-free assay, competition with immobilised ligand",1 µM,remaining binding,91%
C[C@@H]1CCN(c2nccc(-c3cnn4ncccc34)n2)C1,PIK3CA E545A,binding,1 µM,remaining binding,88%
CC(C)(O)c1cncc(-c2nc3ccc(F)cc3n2C2CC2)c1,PIK3CA M1043I,"cell-free assay, competition with immobilised ligand",1 µM,remaining binding,100%
